In brackets after ≈: the same amount, converted by molar mass. Activity calls are given as the source filed them. The rule behind the calls is not given here.
Key:
[1] = molecular target: T1, Prostaglandin D2 receptor 2 (Homo sapiens, UniProt Q9Y5Y4); assay: Displacement of [3H]PGD2 from human CRTH2 expressed in chinese hamster CHO cells by liquid scintillation counting; type: cell-based
T1 sequence (Q9Y5Y4 whole entry): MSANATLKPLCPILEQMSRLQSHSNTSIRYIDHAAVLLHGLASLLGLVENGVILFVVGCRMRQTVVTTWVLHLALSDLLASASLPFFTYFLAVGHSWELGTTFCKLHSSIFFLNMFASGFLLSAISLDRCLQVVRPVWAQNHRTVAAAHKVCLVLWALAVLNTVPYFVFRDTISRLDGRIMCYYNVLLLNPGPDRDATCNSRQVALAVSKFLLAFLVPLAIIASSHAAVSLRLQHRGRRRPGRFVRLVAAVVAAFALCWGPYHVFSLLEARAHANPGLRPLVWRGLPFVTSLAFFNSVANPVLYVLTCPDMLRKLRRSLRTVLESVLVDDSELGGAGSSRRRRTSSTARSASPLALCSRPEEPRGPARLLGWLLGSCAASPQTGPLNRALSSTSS
In short: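 Scintillation proximity competition assay: 2–5 μg human CRTH2 cell membranes, 1.5 nM [3H]PGD2, WGA-SPA beads, 10 mM HEPES/KOH pH 7.4, 10 mM MnCl2, protease inhibitors, 1% DMSO; 90 min, room temperature, shaking. Nonspecific binding defined with 1 μM PGD2. Ki by Cheng–Prusoff, mean of ≥3 independent dose–response experiments.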

[2] = Percentage unbound in human plasma; type: ADME, cell-free
[3] = Percentage unbound in rat plasma; type: ADME, cell-free
[4] = Percentage unbound in mouse plasma; type: ADME, cell-free
[5] = Apparent permeability across human Caco2 cells at 1 uM after 2 hrs by LC/MS/MS analysis; type: ADME, cell-based; details: Caco-2
[6] = Lipophilicity, log D of the compound at pH 7.4; type: physicochemical; details: buffer
[7] = Clearance in BALB/c mouse at 5 mg/kg, po by LC/MS/MS analysis; type: ADME, organism-based; parameters: dose 5 mg/kg, route oral; details: in vivo
[8] = Half life in BALB/c mouse at 1 mg/kg, iv and 5 mg/kg, po by LC/MS/MS analysis; type: ADME, organism-based; details: in vivo
[9] = Thermodynamic solubility of the compound in aqueous solution at pH 7.4; type: physicochemical; details: read-out: Therm_solubility
Mus musculus [10] = assay: Antiinflammatory activity in BALB/c mouse model assessed as inhibition of ovalbumin-induced eosinophil accumulation in bronchoalveolar lavage fluid at 1 mg/kg, ip administered 1 hr prior to and 7 hrs after ovalbumin challenge for 3 days measured 8 hrs after final dose by cell counting; type: functional; details: Lung, route intraperitoneal
In short: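 BALB/c mice were immunised with ovalbumin ip on days 0 and 7, then challenged with aerosolised ovalbumin for 30 min on days 15, 16 and 17. Bronchoalveolar lavage was done 8 h after the last challenge. Total cells were counted by haemocytometer, and eosinophils by differential count on DiffQuik-stained cytospins. Results are given as % inhibition, mean ± SEM.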

Mus musculus [11] = assay: Antiinflammatory activity in BALB/c mouse contact hypersensitivity model assessed as inhibition of FITC-mediated ear swelling at 5 mg/kg, ip administered 1 hr prior to and 7 hrs after the FITC-challenge measured 24 hrs after final dose

| Ki [1] [nM] | fraction unbound [2] | fraction unbound [3] | fraction unbound [4] | Papp at 2 h, 1 µM [5] [×10⁻⁶ cm/s] | logD [6] | CL/F [7] [mL/min/kg] | half-life [8] [h] | solubility thermodynamic [9] [µg/mL] | Structure (SMILES) | inhibition in vivo at 1 mg/kg (Mus musculus [10]) [%] | inhibition (Mus musculus [11]) |
| --- | --- | --- | --- | --- | --- | --- | --- | --- | --- | --- | --- |
| 37 | 0.033 | 0.057 | 0.034 | 1.8 | -1.4 | 13.3 | 4.4 | 193 (≈ 489 µM) | CN(C)S(=O)(=O)c1cncc(C#Cc2cc(Cl)ccc2OCC(=O)O)c1 |  |  |
|  |  |  |  |  |  |  |  |  | C[C@@H]1C[C@H]2[C@@H]3CCC4=CC(=O)C=C[C@]4(C)[C@@]3(F)[C@@H](O)C[C@]2(C)[C@@]1(O)C(=O)CO [DEXAMETHASONE] | 90 | Active |

Source: ChEMBL document CHEMBL1914440, “Discovery of potent, selective, and orally bioavailable alkynylphenoxyacetic acid CRTH2 (DP2) receptor antagonists for the treatment of allergic inflammatory diseases” (J Med Chem, 2011)
